According to ChEMBL document CHEMBL1150052, “A colorimetric microassay for the detection of agents that interact with DNA” (J Nat Prod, 1992):
Converted amounts (≈) assume the structure as drawn.

Columns and labels:
Nucleic Acid = assay: Displacement of methyl green from DNA after 24 hrs by microtiter assay; format: nucleic-acid assay
Procedure, shortened: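 Complex: DNA–methyl green reagent (20 mg/100 ml) in 0.05 M Tris-HCl pH 7.5 with 7.5 mM MgSO4, stirred 24 h at 37°. Samples dried from EtOH in wells, then complex added. A630 read at once and after 24 h dark at ambient temperature. Final corrected for initial, normalized to untreated complex. IC50 for 50% decrease by linear regression on semi-log plot; n = 3 to 5.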

Calf thymus DNA = assay: Displacement of ethidium bromide from calf thymus type 1 DNA after 4 hrs by microtiter assay

IC50 (Nucleic Acid) | Structure (SMILES) | IC50 (Calf thymus DNA)
37 µg/mL (≈ 81.8 µM) | CCOc1ccc(-c2nc3cc(-c4nc5cc(N6CCN(C)CC6)ccc5[nH]4)ccc3[nH]2)cc1 | 33 µg/mL (≈ 72.9 µM)
20 µg/mL (≈ 40.3 µM) | COc1cc2c(oc(=O)c3cc(C)cc(OC)c32)c2c([C@@H]3O[C@H](C)[C@H](O)[C@@](C)(O)[C@H]3O)ccc(O)c12 [CHRYSOMYCIN B] | –
17 µg/mL (≈ 23.3 µM) | C/C=C\C1OC1(C)c1cc(=O)c2c(C)cc3c(c2o1)C(=O)c1c(O)c([C@H]2C[C@@](C)(N(C)C)[C@H](O)[C@H](C)O2)cc([C@@H]2C[C@H](N(C)C)[C@@H](O)[C@@H](C)O2)c1C3=O (some centres not stated) [RUBIFLAVIN] | 13 µg/mL (≈ 17.8 µM)
18 µg/mL (≈ 37.4 µM) | Cn1cc(NC(=O)c2cc(NC(=O)c3cc(NC=O)cn3C)cn2C)cc1C(=O)NCCC(=N)N [STALLIMYCIN] | 4.3 µg/mL (≈ 8.93 µM)
30 µg/mL (≈ 56.9 µM) | COc1cccc2c1C(=O)c1c(O)c3c(c(O)c1C2=O)C[C@@](O)(C(C)=O)C[C@@H]3O[C@H]1C[C@H](N)[C@H](O)[C@H](C)O1 [DAUNORUBICIN] | 2 µg/mL (≈ 3.79 µM)
67 µg/mL (≈ 238 µM) | N=C(N)c1ccc(/N=N/Nc2ccc(C(=N)N)cc2)cc1 [DIMINAZENE] | 59 µg/mL (≈ 210 µM)

Structure (SMILES) | IC50 (Nucleic Acid) | IC50 (Calf thymus DNA)
C/C=C\C1OC1(C)c1cc(=O)c2c(C)cc3c(c2o1)C(=O)c1c(O)c([C@H]2C[C@](C)(N(C)C)[C@@H](OC(C)=O)[C@@H](C)O2)cc([C@@H]2C[C@H](N(C)C)[C@@H](O)[C@@H](C)O2)c1C3=O (some centres not stated) [PLURAMYCIN] | 51 µg/mL (≈ 66 µM) | 3.6 µg/mL (≈ 4.66 µM)
COc1c(O)c2c(c3cc(C(=O)N4CCc5c4c(O)c(OC)c4[nH]c(C(=O)N6C[C@H]7C[C@@]78C6=CC(=O)c6[nH]cc(C)c68)cc54)[nH]c13)CCN2C(N)=O [(+)-CC-1065] | 62 µg/mL (≈ 88.1 µM) | 26 µg/mL (≈ 36.9 µM)
COC(=O)C(O)(c1cc2c(c3oc([C@]4(C)C[C@@H]4C)cc(=O)c13)C(=O)c1c(ccc([C@H]3C[C@](C)(N(C)C)[C@H](O[C@@H]4C[C@H](OC)[C@H](O)[C@@H](C)O4)[C@H](C)O3)c1O)C2=O)[C@H]1O[C@H](C)[C@@H](O)[C@@H](OC)[C@@H]1O (some centres not stated) [ALTROMYCIN B] | 67 µg/mL (≈ 72.5 µM) | 44 µg/mL (≈ 47.6 µM)
